In ChEMBL document CHEMBL3992547, “Antimicrobial activity of rhodanine-3-acetic acid derivatives” (Bioorg Med Chem, 2017):
Converted amounts (≈) assume the structure as drawn. The source made the active and inactive calls. The rule behind the calls is not given here.

How the values were obtained:
[1] = tested on: Candida albicans; test: Antifungal activity against Candida albicans ATCC 44859 after 24 hrs by microdilution broth assay; assay type: functional; conditions: ATCC 44859, 24 h
Outline: (§1)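 Broth microdilution per CLSI M27-A3 and M38-A2 in RPMI 1640 with glutamine, buffered to pH 7.0 with MOPS. Compounds are diluted in DMSO. Final inoculum is 5 × 10³ CFU/mL for yeasts and 0.5–5 × 10⁴ CFU/mL for moulds. Plates are incubated in the dark at 35 °C in humid air and read visually and/or at 540 nm after 24 and 48 h. MIC is ≥80% growth reduction (IC₈₀) for yeasts and ≥50% (IC₅₀) for filamentous fungi.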

[2] = tested on: Staphylococcus aureus; test: Antibacterial activity against Staphylococcus aureus CCM 4516/08 incubated for 24 hrs under dark condition by microdilution broth assay; assay type: functional; conditions: CCM 4516/08, 24 h
Outline: (§2)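 Broth microdilution per M07-A07, modified, in Mueller-Hinton broth adjusted to pH 7.4 (±0.2). Inoculum is prepared in sterile water to McFarland 0.5 (1.5 × 10⁸ CFU/mL). Plates are incubated in the dark at 35 °C in humid air. MIC is read after 24 and 48 h as at least 95% growth reduction versus control (IC₉₅).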

[3] = tested on: Mycobacterium kansasii; test: Antimycobacterial activity against Mycobacterium kansasii isolate 6509/96 after 21 days by micromethod; assay type: functional; conditions: isolate 6509/96, 504 h
[4] = tested on: Escherichia coli; test: Antibacterial activity against Escherichia coli CCM 4517 incubated for 48 hrs under dark condition by microdilution broth assay; assay type: functional; conditions: CCM 4517, 48 h; outline: as §2
[5] = tested on: Klebsiella pneumoniae; test: Antibacterial activity against Klebsiella pneumoniae D 11750/08 up to 500 uM incubated for 24 to 48 hrs under dark condition by microdilution broth assay; assay type: functional; outline: as §2
[6] = tested on: Nakaseomyces glabratus; test: Antifungal activity against Candida glabrata 20/I after 24 hrs by microdilution broth assay; assay type: functional; outline: as §1
[7] = tested on: Mycobacterium avium; test: Antimycobacterial activity against Mycobacterium avium 330/88 measured after 14 days by micromethod; assay type: functional; conditions: 330/88, 336 h
[8] = tested on: Escherichia coli; test: Antibacterial activity against Escherichia coli CCM 4517 incubated for 24 hrs under dark condition by microdilution broth assay; assay type: functional; conditions: CCM 4517, 24 h; outline: as §2
[9] = tested on: Candida tropicalis; test: Antifungal activity against Candida tropicalis 156 after 48 hrs by microdilution broth assay; assay type: functional; conditions: Candida tropicalis, 156, 48 h; outline: as §1
[10] = Solubility of the compound in Sula's semisynthetic medium up to 1 mM; assay type: physicochemical
[11] = tested on: Trichosporon asahii; test: Antifungal activity against Trichosporon asahii 1188 after 48 hrs by microdilution broth assay; assay type: functional; conditions: Trichosporon asahii, 1188, 48 h; outline: as §1
[12] = tested on: Candida albicans; test: Antifungal activity against Candida albicans ATCC 44859 after 48 hrs by microdilution broth assay; assay type: functional; conditions: ATCC 44859, 48 h; outline: as §1
[13] = tested on: Mycobacterium kansasii; test: Antimycobacterial activity against Mycobacterium kansasii isolate 235/80 after 7 days by micromethod; assay type: functional; conditions: isolate 235/80, 168 h
[14] = tested on: Pichia kudriavzevii; test: Antifungal activity against Candida krusei E28 after 24 to 48 hrs hrs by microdilution broth assay; assay type: functional; outline: as §1
[15] = tested on: Staphylococcus aureus; test: Antibacterial activity against methicillin-resistant Staphylococcus aureus H 5996/08 incubated for 24 hrs under dark condition by microdilution broth assay; assay type: functional; conditions: H 5996/08, 24 h
Outline: (§3)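 Microdilution broth method modified per M07-A07, in Mueller-Hinton broth adjusted to pH 7.4 (±0.2). Inoculum made in sterile water to 0.5 McFarland (1.5 × 10⁸ CFU/mL). Plates incubated in the dark at 35 °C in a humid atmosphere, with reads at 24 and 48 h. MIC taken as at least 95% growth reduction (IC₉₅) versus control.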

[16] = tested on: Klebsiella pneumoniae; test: Antibacterial activity against ESBL positive Klebsiella pneumoniae J 14368/08 up to 500 uM incubated for 24 to 48 hrs under dark condition by microdilution broth assay; assay type: functional; outline: as §2
[17] = tested on: Mycobacterium tuberculosis; test: Antimycobacterial activity against Mycobacterium tuberculosis H37Rv 331/88 measured after 14 days by micromethod; assay type: functional; conditions: H37Rv 331/88, 336 h
[18] = tested on: Mycobacterium kansasii; test: Antimycobacterial activity against Mycobacterium kansasii isolate 235/80 after 21 days by micromethod; assay type: functional; conditions: isolate 235/80, 504 h
[19] = tested on: Staphylococcus aureus; test: Antibacterial activity against Staphylococcus aureus CCM 4516/08 incubated for 48 hrs under dark condition by microdilution broth assay; assay type: functional; conditions: CCM 4516/08, 48 h; outline: as §2
[20] = tested on: Candida tropicalis; test: Antifungal activity against Candida tropicalis 156 after 24 hrs by microdilution broth assay; assay type: functional; conditions: Candida tropicalis, 156, 24 h; outline: as §1
[21] = tested on: Mycobacterium kansasii; test: Antimycobacterial activity against Mycobacterium kansasii isolate 235/80 after 14 days by micromethod; assay type: functional; conditions: isolate 235/80, 336 h
[22] = tested on: Mycobacterium kansasii; test: Antimycobacterial activity against Mycobacterium kansasii isolate 6509/96 after 14 days by micromethod; assay type: functional; conditions: isolate 6509/96, 336 h
[23] = tested on: Aspergillus fumigatus; test: Antifungal activity against Aspergillus fumigatus 231 after 24 hrs by microdilution broth assay; assay type: functional; conditions: Aspergillus fumigatus, 231, 24 h; outline: as §1
[24] = tested on: Staphylococcus epidermidis; test: Antibacterial activity against Staphylococcus epidermidis H 6966/08 incubated for 24 hrs under dark condition by microdilution broth assay; assay type: functional; conditions: H 6966/08, 24 h; outline: as §2
[25] = tested on: Aspergillus fumigatus; test: Antifungal activity against Aspergillus fumigatus 231 after 48 hrs by microdilution broth assay; assay type: functional; conditions: Aspergillus fumigatus, 231, 48 h; outline: as §1
[26] = tested on: Mycobacterium tuberculosis; test: Antimycobacterial activity against Mycobacterium tuberculosis H37Rv 331/88 measured after 21 days by micromethod; assay type: functional; conditions: H37Rv 331/88, 504 h
[27] = tested on: Enterococcus; test: Antibacterial activity against Enterococcus sp. J 14365/08 incubated for 48 hrs under dark condition by microdilution broth assay; conditions: J 14365/08, 48 h
[28] = tested on: Trichophyton mentagrophytes; test: Antifungal activity against Trichophyton mentagrophytes 445 after 72 hrs by microdilution broth assay; assay type: functional; conditions: Trichophyton mentagrophytes, 445, 72 h
Outline: (§4)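 Broth microdilution per CLSI M38-A2 in RPMI 1640 with glutamine, buffered to pH 7.0 with MOPS, with DMSO as diluent. Final inoculum is 0.5–5 × 10⁴ CFU/mL. Plates are incubated in the dark at 35 °C in humid air and read visually and/or at 540 nm after 72 and 120 h. MIC is at least 50% growth reduction versus control.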

[29] = tested on: Mycobacterium kansasii; test: Antimycobacterial activity against Mycobacterium kansasii isolate 6509/96 after 7 days by micromethod; assay type: functional; conditions: isolate 6509/96, 168 h
[30] = tested on: Lichtheimia corymbifera; test: Antifungal activity against Absidia corymbifera 272 after 24 to 48 hrs hrs by microdilution broth assay; assay type: functional; outline: as §1
[31] = tested on: Mycobacterium avium; test: Antimycobacterial activity against Mycobacterium avium 330/88 measured after 21 days by micromethod; assay type: functional; conditions: 330/88, 504 h
[32] = tested on: Trichosporon asahii; test: Antifungal activity against Trichosporon asahii 1188 after 24 hrs by microdilution broth assay; assay type: functional; conditions: Trichosporon asahii, 1188, 24 h; outline: as §1
[33] = tested on: Trichophyton mentagrophytes; test: Antifungal activity against Trichophyton mentagrophytes 445 after 120 hrs by microdilution broth assay; assay type: functional; conditions: Trichophyton mentagrophytes, 445, 120 h; outline: as §4
[34] = tested on: Enterococcus; test: Antibacterial activity against Enterococcus sp. J 14365/08 incubated for 24 hrs under dark condition by microdilution broth assay; conditions: J 14365/08, 24 h
[35] = tested on: Nakaseomyces glabratus; test: Antifungal activity against Candida glabrata 20/I after 48 hrs by microdilution broth assay; assay type: functional; outline: as §1
[36] = tested on: Staphylococcus aureus; test: Antibacterial activity against methicillin-resistant Staphylococcus aureus H 5996/08 incubated for 48 hrs under dark condition by microdilution broth assay; assay type: functional; conditions: H 5996/08, 48 h; outline: as §3
[37] = tested on: Pseudomonas aeruginosa; test: Antibacterial activity against Pseudomonas aeruginosa CCM 1961 up to 500 uM incubated for 24 to 48 hrs under dark condition by microdilution broth assay; assay type: functional; outline: as §2
[38] = tested on: Staphylococcus epidermidis; test: Antibacterial activity against Staphylococcus epidermidis H 6966/08 incubated for 48 hrs under dark condition by microdilution broth assay; assay type: functional; conditions: H 6966/08, 48 h; outline: as §2

Structure (SMILES) | MIC80 [1] | MIC95 [2] | MIC [3] | MIC95 [4] | Activity [5] | MIC80 [6] | MIC [7] | MIC95 [8] | MIC80 [9] | solubility [10] | MIC80 [11] | MIC80 [12] | MIC [13] | MIC80 [20] | MIC50 [23] | MIC50 [25] | MIC50 [28] | MIC80 [32] | MIC50 [33] | MIC80 [35] | further results
CC(=O)Oc1ccccc1/C=C1\SC(=S)N(CC(=O)O)C1=O | > 500 µM | 62.5 µM (≈ 21.1 µg/mL) | 62.5 µM (≈ 21.1 µg/mL) | > 500 µM | inactive | > 500 µM | 62.5 µM (≈ 21.1 µg/mL) | > 500 µM | > 500 µM | Soluble | > 500 µM | > 500 µM | 62.5 µM (≈ 21.1 µg/mL) | > 500 µM | > 500 µM | > 500 µM | 250 µM (≈ 84.3 µg/mL) | > 500 µM | 500 µM (≈ 169 µg/mL) | > 500 µM | Activity [14]: inactive; MIC95 [15]: 62.5 µM (≈ 21.1 µg/mL); Activity [16]: inactive; MIC [17]: 32 µM (≈ 10.8 µg/mL); MIC [18]: 62.5 µM (≈ 21.1 µg/mL); MIC95 [19]: 62.5 µM (≈ 21.1 µg/mL); MIC [21]: 62.5 µM (≈ 21.1 µg/mL); MIC [22]: 62.5 µM (≈ 21.1 µg/mL); MIC95 [24]: 31.2 µM (≈ 10.5 µg/mL); MIC [26]: 32 µM (≈ 10.8 µg/mL); MIC95 [27]: 125 µM (≈ 42.2 µg/mL); MIC [29]: 62.5 µM (≈ 21.1 µg/mL); Activity [30]: inactive; MIC [31]: 62.5 µM (≈ 21.1 µg/mL); MIC95 [34]: 62.5 µM (≈ 21.1 µg/mL); MIC95 [36]: 62.5 µM (≈ 21.1 µg/mL); Activity [37]: inactive; MIC95 [38]: 31.2 µM (≈ 10.5 µg/mL)
O=C(O)CN1C(=O)/C(=C/c2ccc(O)cc2)SC1=S | 500 µM (≈ 148 µg/mL) | 500 µM (≈ 148 µg/mL) | 1000 µM (≈ 295 µg/mL) | > 500 µM | inactive | > 500 µM | 1000 µM (≈ 295 µg/mL) | > 500 µM | > 500 µM | Soluble | > 500 µM | 500 µM (≈ 148 µg/mL) | 1000 µM (≈ 295 µg/mL) | > 500 µM | > 500 µM | > 500 µM | > 500 µM | > 500 µM | > 500 µM | > 500 µM | Activity [14]: inactive; MIC95 [15]: 500 µM (≈ 148 µg/mL); Activity [16]: inactive; MIC [17]: 1000 µM (≈ 295 µg/mL); MIC [18]: 1000 µM (≈ 295 µg/mL); MIC95 [19]: > 500 µM; MIC [21]: 1000 µM (≈ 295 µg/mL); MIC [22]: 1000 µM (≈ 295 µg/mL); MIC95 [24]: 250 µM (≈ 73.8 µg/mL); MIC [26]: 1000 µM (≈ 295 µg/mL); MIC95 [27]: > 500 µM; MIC [29]: 1000 µM (≈ 295 µg/mL); Activity [30]: inactive; MIC [31]: 1000 µM (≈ 295 µg/mL); MIC95 [34]: > 500 µM; MIC95 [36]: > 500 µM; Activity [37]: inactive; MIC95 [38]: 500 µM (≈ 148 µg/mL)
OC(Cn1cncn1)(Cn1cncn1)c1ccc(F)cc1F [FLUCONAZOLE] | 0.24 µM (≈ 0.0735 µg/mL) |  |  |  |  | 62.5 µM (≈ 19.1 µg/mL) |  |  | > 500 µM |  | 500 µM (≈ 153 µg/mL) | 0.24 µM (≈ 0.0735 µg/mL) |  | > 500 µM | > 500 µM | > 500 µM | 7.81 µM (≈ 2.39 µg/mL) | 250 µM (≈ 76.6 µg/mL) | 125 µM (≈ 38.3 µg/mL) | 500 µM (≈ 153 µg/mL) | 
